Legend:
[1] = molecular target: Serine/threonine-protein kinase PAK 3 (Homo sapiens) (UniProt O75914); test: Inhibition of PAK3 (unknown origin) using [gamma-33P]ATP assessed as residual activity at 3 uM
[2] = molecular target: Muscle, skeletal receptor tyrosine-protein kinase (Homo sapiens) (UniProt O15146); test: Inhibition of MUSK (unknown origin) using [gamma-33P]ATP assessed as residual activity at 3 uM
[3] = molecular target: Serine/threonine-protein kinase mTOR (Homo sapiens) (UniProt P42345); test: Inhibition of mTOR (unknown origin) using [gamma-33P]ATP assessed as residual activity at 3 uM
[4] = molecular target: Serine/threonine-protein kinase MRCK beta (Homo sapiens) (UniProt Q9Y5S2); test: Inhibition of MRCKB (unknown origin) using [gamma-33P]ATP assessed as residual activity at 3 uM
[5] = molecular target: Casein kinase I isoform delta (Homo sapiens) (UniProt P48730); test: Inhibition of CK1d (unknown origin) using [gamma-33P]ATP assessed as residual activity at 3 uM
Procedure, shortened: (§1)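 Radiometric profiling across 288 kinases (261 wild-type, 27 mutant), run as an outsourced service. Inhibition read out as [gamma-33P]ATP incorporation into substrate.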

[6] = molecular target: CDK6/cyclin D3 (Homo sapiens) (UniProt P30281+Q00534); test: Inhibition of CDK6/cyclin D3 (unknown origin) using [gamma-33P]ATP assessed as residual activity at 3 uM; assay type: protein-complex assay; procedure, shortened: as §1
[7] = molecular target: Cyclin-dependent kinase 4/cyclin D1 (Homo sapiens) (UniProt P11802+P24385); test: Inhibition of CDK4/cyclinD1 (unknown origin) using [gamma-33P]ATP assessed as residual activity at 3 uM; assay type: protein-complex assay; procedure, shortened: as §1
[8] = molecular target: Calcium/calmodulin-dependent protein kinase type II subunit gamma (Homo sapiens) (UniProt Q13555); test: Inhibition of CAMK2g (unknown origin) using [gamma-33P]ATP assessed as residual activity at 3 uM; procedure, shortened: as §1
[9] = molecular target: Serine/threonine-protein kinase BRSK2 (Homo sapiens) (UniProt Q8IWQ3); test: Inhibition of BRSK2 (unknown origin) using [gamma-33P]ATP assessed as residual activity at 3 uM; procedure, shortened: as §1
[10] = system: Platelet-derived growth factor receptor alpha (Homo sapiens), P16234 [D842V]; test: Inhibition of PDGFRa D842V mutant (unknown origin) using [gamma-33P]ATP assessed as residual activity at 3 uM
[11] = molecular target: LIM domain kinase 1 (Homo sapiens) (UniProt P53667); test: Inhibition of LIMK1 (unknown origin) using [gamma-33P]ATP assessed as residual activity at 3 uM
Procedure, shortened: (§2)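 Radiometric kinase profiling service covering 288 kinases (261 wild-type, 27 mutant). Inhibition was read as incorporation from [γ-³³P]ATP.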

[12] = molecular target: Mitogen-activated protein kinase 8 (Homo sapiens) (UniProt P45983); test: Inhibition of JNK1a1 (unknown origin) using [gamma-33P]ATP assessed as residual activity at 3 uM; procedure, shortened: as §2
[13] = molecular target: Tyrosine-protein kinase ITK/TSK (Homo sapiens) (UniProt Q08881); test: Inhibition of ITK (unknown origin) using [gamma-33P]ATP assessed as residual activity at 3 uM; procedure, shortened: as §2
[14] = molecular target: Tyrosine-protein kinase Yes (Homo sapiens, UniProt P07947); test: Inhibition of YES (unknown origin) using [gamma-33P]ATP assessed as residual activity at 3 uM
[15] = molecular target: Tyrosine-protein kinase receptor TYRO3 (Homo sapiens) (UniProt Q06418); test: Inhibition of TYRO3 (unknown origin) using [gamma-33P]ATP assessed as residual activity at 3 uM
[16] = molecular target: Serine/threonine-protein kinase TBK1 (Homo sapiens) (UniProt Q9UHD2); test: Inhibition of TBK1 (unknown origin) using [gamma-33P]ATP assessed as residual activity at 3 uM
[17] = molecular target: Serine/threonine-protein kinase 33 (Homo sapiens) (UniProt Q9BYT3); test: Inhibition of STK33 (unknown origin) using [gamma-33P]ATP assessed as residual activity at 3 uM
[18] = molecular target: Testis-specific serine/threonine-protein kinase 1 (Homo sapiens) (UniProt Q9BXA7); test: Inhibition of STK22D (unknown origin) using [gamma-33P]ATP assessed as residual activity at 3 uM
[19] = molecular target: Serine/threonine-protein kinase Sgk1 (Homo sapiens) (UniProt O00141); test: Inhibition of SGK1 (unknown origin) using [gamma-33P]ATP assessed as residual activity at 3 uM
[20] = molecular target: Homeodomain-interacting protein kinase 4 (Homo sapiens) (UniProt Q8NE63); test: Inhibition of HIPK4 (unknown origin) using [gamma-33P]ATP assessed as residual activity at 3 uM; procedure, shortened: as §2
[21] = molecular target: Mitogen-activated protein kinase kinase kinase kinase 4 (Homo sapiens, UniProt O95819); test: Inhibition of HGK (unknown origin) using [gamma-33P]ATP assessed as residual activity at 3 uM
[22] = molecular target: Mitogen-activated protein kinase kinase kinase kinase 2 (Homo sapiens) (UniProt Q12851); test: Inhibition of GCK (unknown origin) using [gamma-33P]ATP assessed as residual activity at 3 uM
[23] = molecular target: Tyrosine-protein kinase Fgr (Homo sapiens, UniProt P09769); test: Inhibition of FGR (unknown origin) using [gamma-33P]ATP assessed as residual activity at 3 uM
[24] = molecular target: Fibroblast growth factor receptor 2 (Homo sapiens) (UniProt P21802); test: Inhibition of FGFR2 (unknown origin) using [gamma-33P]ATP assessed as residual activity at 3 uM
Procedure, shortened: (§3)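 Reaction Biology HotSpot radiometric profiling panel of 288 kinases (261 wild-type, 27 mutant). Kinase activity was read out by incorporation of [γ-33P]ATP.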

[25] = molecular target: Mitogen-activated protein kinase 3 (Homo sapiens) (UniProt P27361); test: Inhibition of ERK1 (unknown origin) using [gamma-33P]ATP assessed as residual activity at 3 uM; procedure, shortened: as §3
[26] = molecular target: Ephrin type-B receptor 4 (Homo sapiens) (UniProt P54760); test: Inhibition of EPHB4 (unknown origin) using [gamma-33P]ATP assessed as residual activity at 3 uM; procedure, shortened: as §3
[27] = molecular target: Ephrin type-A receptor 4 (Homo sapiens) (UniProt P54764); test: Inhibition of EPHA4 (unknown origin) using [gamma-33P]ATP assessed as residual activity at 3 uM; procedure, shortened: as §3
[28] = molecular target: Ephrin type-A receptor 3 (Homo sapiens) (UniProt P29320); test: Inhibition of EPHA3 (unknown origin) using [gamma-33P]ATP assessed as residual activity at 3 uM; procedure, shortened: as §3
[29] = molecular target: Ephrin type-A receptor 2 (Homo sapiens) (UniProt P29317); test: Inhibition of EPHA2 (unknown origin) using [gamma-33P]ATP assessed as residual activity at 3 uM; procedure, shortened: as §3
[30] = molecular target: Serine/threonine-protein kinase D1 (Homo sapiens) (UniProt Q15139); test: Inhibition of PKCmu (unknown origin) using [gamma-33P]ATP assessed as residual activity at 3 uM
[31] = molecular target: Hepatocyte growth factor receptor (Homo sapiens) (UniProt P08581); test: Inhibition of c-MET (unknown origin) using [gamma-33P]ATP assessed as residual activity at 3 uM
[32] = molecular target: 3-phosphoinositide-dependent protein kinase 1 (Homo sapiens) (UniProt O15530); test: Inhibition of PDK1 (unknown origin) using [gamma-33P]ATP assessed as residual activity at 3 uM

Chain of LIM domain kinase 1 (Homo sapiens) (P53667 whole entry, looked up, the tested form may be a part): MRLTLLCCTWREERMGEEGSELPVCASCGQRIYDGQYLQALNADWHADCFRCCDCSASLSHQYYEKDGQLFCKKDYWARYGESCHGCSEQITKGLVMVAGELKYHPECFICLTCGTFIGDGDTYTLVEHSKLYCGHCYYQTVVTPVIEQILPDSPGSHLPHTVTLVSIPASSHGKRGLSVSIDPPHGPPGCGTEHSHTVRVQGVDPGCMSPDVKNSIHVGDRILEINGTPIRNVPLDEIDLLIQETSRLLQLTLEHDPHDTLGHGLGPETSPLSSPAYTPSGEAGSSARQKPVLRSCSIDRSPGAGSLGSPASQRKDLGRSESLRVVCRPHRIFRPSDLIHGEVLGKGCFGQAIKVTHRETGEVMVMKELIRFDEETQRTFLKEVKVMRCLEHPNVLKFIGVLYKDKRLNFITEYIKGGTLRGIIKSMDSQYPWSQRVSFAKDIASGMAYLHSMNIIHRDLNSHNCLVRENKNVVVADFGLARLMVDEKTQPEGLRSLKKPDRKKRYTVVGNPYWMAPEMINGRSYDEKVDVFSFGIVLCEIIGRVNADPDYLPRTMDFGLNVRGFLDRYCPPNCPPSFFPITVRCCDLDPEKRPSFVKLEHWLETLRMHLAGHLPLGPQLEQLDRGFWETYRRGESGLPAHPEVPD
Chain of Ephrin type-A receptor 4 (Homo sapiens) (P54764 whole entry): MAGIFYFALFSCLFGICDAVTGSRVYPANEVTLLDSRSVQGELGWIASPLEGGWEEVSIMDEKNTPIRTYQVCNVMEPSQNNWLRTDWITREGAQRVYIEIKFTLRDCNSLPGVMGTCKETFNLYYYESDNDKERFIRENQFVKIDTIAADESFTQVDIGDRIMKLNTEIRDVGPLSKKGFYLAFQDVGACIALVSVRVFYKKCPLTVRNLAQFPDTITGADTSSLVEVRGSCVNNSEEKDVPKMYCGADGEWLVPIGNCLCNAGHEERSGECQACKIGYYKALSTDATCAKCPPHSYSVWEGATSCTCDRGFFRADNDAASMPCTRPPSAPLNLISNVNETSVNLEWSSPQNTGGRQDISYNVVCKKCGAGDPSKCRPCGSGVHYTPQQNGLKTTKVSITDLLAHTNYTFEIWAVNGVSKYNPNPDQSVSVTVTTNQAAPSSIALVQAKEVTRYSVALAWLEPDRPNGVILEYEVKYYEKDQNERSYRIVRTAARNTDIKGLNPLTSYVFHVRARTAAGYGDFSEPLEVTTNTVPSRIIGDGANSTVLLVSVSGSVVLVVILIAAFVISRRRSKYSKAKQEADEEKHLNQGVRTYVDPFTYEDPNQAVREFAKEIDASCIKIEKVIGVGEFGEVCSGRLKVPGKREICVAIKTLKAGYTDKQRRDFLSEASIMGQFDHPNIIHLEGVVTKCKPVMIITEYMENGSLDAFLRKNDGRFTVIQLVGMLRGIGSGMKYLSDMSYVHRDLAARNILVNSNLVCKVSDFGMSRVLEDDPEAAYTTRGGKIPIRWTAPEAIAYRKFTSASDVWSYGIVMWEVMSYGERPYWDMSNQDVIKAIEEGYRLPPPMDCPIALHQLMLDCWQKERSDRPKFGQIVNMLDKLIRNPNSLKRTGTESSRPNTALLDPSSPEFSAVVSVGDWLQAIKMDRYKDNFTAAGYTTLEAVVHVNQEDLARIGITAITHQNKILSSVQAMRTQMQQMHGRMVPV
Chain of Tyrosine-protein kinase Yes (P07947 whole entry, looked up): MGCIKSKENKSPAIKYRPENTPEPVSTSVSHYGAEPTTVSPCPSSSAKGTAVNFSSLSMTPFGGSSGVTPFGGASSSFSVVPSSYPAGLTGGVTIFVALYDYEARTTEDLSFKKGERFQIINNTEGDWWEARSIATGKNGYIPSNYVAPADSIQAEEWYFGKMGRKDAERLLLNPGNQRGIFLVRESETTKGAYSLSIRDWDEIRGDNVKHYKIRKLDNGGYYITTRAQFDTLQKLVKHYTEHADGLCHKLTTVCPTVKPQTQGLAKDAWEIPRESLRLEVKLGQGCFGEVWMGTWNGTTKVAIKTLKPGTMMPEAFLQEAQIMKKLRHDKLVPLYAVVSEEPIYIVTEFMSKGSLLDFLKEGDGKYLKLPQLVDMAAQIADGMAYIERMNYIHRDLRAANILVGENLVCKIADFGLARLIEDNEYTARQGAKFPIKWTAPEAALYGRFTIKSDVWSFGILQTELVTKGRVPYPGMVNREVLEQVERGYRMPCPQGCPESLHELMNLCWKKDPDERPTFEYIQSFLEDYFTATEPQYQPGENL
Chain of Testis-specific serine/threonine-protein kinase 1 (Homo sapiens) (Q9BXA7 whole entry): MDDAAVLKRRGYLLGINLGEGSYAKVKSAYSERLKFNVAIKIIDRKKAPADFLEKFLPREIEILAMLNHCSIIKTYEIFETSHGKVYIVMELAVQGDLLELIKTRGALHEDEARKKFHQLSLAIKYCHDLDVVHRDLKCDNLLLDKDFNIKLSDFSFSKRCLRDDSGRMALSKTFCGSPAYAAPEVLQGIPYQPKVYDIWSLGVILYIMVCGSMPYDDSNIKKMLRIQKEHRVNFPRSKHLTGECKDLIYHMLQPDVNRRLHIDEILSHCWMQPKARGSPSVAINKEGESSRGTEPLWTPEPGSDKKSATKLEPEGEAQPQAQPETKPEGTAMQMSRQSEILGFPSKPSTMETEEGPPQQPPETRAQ
Chain of Mitogen-activated protein kinase 8 (Homo sapiens) (P45983 whole entry): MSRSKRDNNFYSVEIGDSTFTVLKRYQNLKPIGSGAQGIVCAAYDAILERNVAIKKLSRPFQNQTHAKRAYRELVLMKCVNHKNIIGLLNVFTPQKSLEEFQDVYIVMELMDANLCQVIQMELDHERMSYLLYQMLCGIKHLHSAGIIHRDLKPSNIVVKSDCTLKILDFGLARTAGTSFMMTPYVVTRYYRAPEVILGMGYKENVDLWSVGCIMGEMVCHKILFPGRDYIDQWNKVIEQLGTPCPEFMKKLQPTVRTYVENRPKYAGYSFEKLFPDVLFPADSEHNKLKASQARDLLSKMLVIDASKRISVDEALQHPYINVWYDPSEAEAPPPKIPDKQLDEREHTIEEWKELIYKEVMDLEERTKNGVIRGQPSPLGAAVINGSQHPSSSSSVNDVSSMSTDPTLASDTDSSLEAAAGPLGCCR
Chain of Platelet-derived growth factor receptor alpha (Homo sapiens), P16234 [D842V] (P16234 whole entry D842V, the tested form may be a part): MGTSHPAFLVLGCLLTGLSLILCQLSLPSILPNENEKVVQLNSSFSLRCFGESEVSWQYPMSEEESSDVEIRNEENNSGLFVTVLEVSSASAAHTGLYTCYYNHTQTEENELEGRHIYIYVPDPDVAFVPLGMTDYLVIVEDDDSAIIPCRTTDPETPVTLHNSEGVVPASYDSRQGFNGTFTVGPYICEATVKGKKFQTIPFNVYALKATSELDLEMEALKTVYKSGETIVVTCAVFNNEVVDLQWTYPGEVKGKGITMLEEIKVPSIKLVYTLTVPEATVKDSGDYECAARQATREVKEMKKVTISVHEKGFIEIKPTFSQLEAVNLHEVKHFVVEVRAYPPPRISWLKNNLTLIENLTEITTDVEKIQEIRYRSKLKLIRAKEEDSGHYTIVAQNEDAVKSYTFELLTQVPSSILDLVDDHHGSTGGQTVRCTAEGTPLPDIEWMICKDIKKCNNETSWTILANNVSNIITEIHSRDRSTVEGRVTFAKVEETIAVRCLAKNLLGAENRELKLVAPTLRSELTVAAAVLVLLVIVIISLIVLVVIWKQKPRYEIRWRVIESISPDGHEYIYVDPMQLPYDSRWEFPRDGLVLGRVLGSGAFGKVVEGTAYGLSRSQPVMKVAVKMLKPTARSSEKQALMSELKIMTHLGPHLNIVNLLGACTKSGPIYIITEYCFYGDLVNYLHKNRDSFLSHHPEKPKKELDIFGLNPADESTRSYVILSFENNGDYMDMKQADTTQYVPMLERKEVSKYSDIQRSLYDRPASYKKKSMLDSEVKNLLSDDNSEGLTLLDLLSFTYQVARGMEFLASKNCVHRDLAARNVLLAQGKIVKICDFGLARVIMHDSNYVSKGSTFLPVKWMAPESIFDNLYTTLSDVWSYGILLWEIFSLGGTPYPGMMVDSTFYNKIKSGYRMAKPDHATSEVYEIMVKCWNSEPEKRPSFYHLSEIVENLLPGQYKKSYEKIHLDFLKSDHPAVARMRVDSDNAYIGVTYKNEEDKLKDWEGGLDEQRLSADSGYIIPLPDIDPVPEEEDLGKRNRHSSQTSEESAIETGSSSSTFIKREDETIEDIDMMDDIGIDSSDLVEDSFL
Chain of Casein kinase I isoform delta (Homo sapiens) (P48730 whole entry, looked up, canonical isoform): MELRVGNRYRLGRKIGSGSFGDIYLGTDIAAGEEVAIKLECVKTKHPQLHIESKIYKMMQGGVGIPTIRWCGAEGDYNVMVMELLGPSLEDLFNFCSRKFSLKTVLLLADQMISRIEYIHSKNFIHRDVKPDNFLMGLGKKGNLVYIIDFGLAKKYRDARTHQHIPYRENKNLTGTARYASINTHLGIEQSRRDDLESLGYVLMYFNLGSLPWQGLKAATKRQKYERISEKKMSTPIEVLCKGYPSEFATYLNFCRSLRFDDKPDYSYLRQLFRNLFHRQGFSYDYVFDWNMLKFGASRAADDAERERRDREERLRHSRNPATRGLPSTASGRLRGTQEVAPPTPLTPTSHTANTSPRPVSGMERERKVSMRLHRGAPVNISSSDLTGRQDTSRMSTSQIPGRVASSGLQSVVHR
Chain of Serine/threonine-protein kinase PAK 3 (Homo sapiens) (O75914 whole entry, looked up): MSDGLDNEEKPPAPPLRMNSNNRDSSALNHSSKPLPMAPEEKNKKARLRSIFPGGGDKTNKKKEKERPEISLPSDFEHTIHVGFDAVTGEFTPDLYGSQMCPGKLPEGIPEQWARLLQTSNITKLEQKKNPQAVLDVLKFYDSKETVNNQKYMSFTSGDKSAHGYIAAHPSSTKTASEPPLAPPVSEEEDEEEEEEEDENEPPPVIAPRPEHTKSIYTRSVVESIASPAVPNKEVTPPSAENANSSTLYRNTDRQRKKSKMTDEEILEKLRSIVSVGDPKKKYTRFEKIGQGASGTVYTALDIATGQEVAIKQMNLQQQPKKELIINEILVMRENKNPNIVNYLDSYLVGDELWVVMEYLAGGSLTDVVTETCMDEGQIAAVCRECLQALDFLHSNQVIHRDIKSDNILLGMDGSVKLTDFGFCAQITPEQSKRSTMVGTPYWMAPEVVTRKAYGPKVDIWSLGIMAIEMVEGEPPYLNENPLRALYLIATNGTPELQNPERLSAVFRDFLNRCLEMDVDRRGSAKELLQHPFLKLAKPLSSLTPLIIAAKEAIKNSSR

Activity [1]: 95%
Activity [2]: 68%
Activity [3]: 100%
Activity [4]: 101%
Activity [5]: 94%
Activity [6]: 102%
Activity [7]: 89%
Activity [8]: 94%
Activity [9]: 93%
Activity [10]: 26%
Activity [11]: 86%
Activity [12]: 101%
Activity [13]: 88%
Activity [14]: 29%
Activity [15]: 94%
Activity [16]: 71%
Activity [17]: 94%
Activity [18]: 87%
Activity [19]: 82%
Activity [20]: 91%
Activity [21]: 25%
Activity [22]: 40%
Activity [23]: 47%
Activity [24]: 87%
Activity [25]: 91%
Activity [26]: 78%
Activity [27]: 95%
Activity [28]: 97%
Activity [29]: 90%
Activity [30]: 93%
Activity [31]: 88%
Activity [32]: 95%
SMILES: CCc1ccc(-c2ccc3c(c2)-c2[nH]ncc2S(=O)(=O)N3C)cc1

Source: ChEMBL document CHEMBL2346629, “Discovery and characterization of novel allosteric FAK inhibitors” (Eur J Med Chem, 2013)
